Active and inactive are the calls of the source. No cut-off for these calls is given here.

Assay [1] concerns the target T1, Transient receptor potential cation channel subfamily A member 1 (Homo sapiens, UniProt O75762). Briefly: Agonist activity at TRPA1 isolated from human W138 cells expressed in HEK293T cells assessed as intracellular Ca2+ influx at 10 to 100 uM by Fluo-4 AM staining-based fluorescence analysis relative to allylisothiocyanate. Format: cell-based. The gist of the method: (§1)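 Tetracycline-induced (1 μg/mL) stable hTRPA1 in HEK T-REx cells, Fluo-4 AM loaded (3 μM, 1 h, 37 °C) in HEPES buffer pH 7.4 with probenecid; Ca2+ read at 37 °C. Compound 0.01−100 μM; HC-030031 30 μM pretreated 3 min. Responses as % of 5 μM ionomycin or of 100 μM AITC; TREx cells without TRPA1 as control; n = 4−8.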

Assay [2] has as its target T2, Transient receptor potential cation channel subfamily V member 1 (Homo sapiens, UniProt Q8NER1). Description: Antagonist activity at human brain TRPV1 expressed in HEK293T cells assessed as inhibition of heat-induced intracellular Ca2+ influx measured for 42 mins by fluorescence-based assay. Type of assay: cell-based, HEK-293T. A digest of the protocol: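 hTRPV1-HEK293T, Fluo-4 loaded; antagonist pretreated 3 min, plate heated from 40 to 45 °C, Ca2+ signal recorded 42 min. Data as % of heat response; IC50 from dose curve; n = 4−10.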

Assay [3] has as its target T2, Transient receptor potential cation channel subfamily V member 1. Description: Competitive antagonist activity at human brain TRPV1 expressed in HEK293T cells assessed as inhibition of CAP-induced intracellular Ca2+ influx at 50 uM preincubated for 3 mins followed by CAP challenge measured after 10 mins of post compound washout. Format: cell-based. As to conditions: HEK-293T. A digest of the protocol:
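hTRPV1-HEK293T cells incubated 3 min with 50 μM compound, washed six times with buffer, kept 10 min at 37 °C in dark, then challenged with 0.01 μM capsaicin; Fluo-4 Ca2+ read-out as % of 10 μM capsaicin.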

For assay [4] the target is unchanged. Briefly: Competitive antagonist activity at […] Wistar rat DRG neurons assessed as inhibition of CAP-induced intracellular Ca2+ influx at 100 uM preincubated for 3 mins followed by CAP challenge. Type of assay: cell-based. The gist of the method: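 Primary DRG neurons from 4-week-old Wistar rats, collagenase-dissociated, cultured with NGF 24−36 h. Fluo-4 Ca2+ imaging with superfusion of 0.1 μM capsaicin and 100 μM compound.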

In assay [5] the target is T3, Transient receptor potential cation channel subfamily V member 3 (Homo sapiens) (UniProt Q8NET8).
T3 sequence (whole entry): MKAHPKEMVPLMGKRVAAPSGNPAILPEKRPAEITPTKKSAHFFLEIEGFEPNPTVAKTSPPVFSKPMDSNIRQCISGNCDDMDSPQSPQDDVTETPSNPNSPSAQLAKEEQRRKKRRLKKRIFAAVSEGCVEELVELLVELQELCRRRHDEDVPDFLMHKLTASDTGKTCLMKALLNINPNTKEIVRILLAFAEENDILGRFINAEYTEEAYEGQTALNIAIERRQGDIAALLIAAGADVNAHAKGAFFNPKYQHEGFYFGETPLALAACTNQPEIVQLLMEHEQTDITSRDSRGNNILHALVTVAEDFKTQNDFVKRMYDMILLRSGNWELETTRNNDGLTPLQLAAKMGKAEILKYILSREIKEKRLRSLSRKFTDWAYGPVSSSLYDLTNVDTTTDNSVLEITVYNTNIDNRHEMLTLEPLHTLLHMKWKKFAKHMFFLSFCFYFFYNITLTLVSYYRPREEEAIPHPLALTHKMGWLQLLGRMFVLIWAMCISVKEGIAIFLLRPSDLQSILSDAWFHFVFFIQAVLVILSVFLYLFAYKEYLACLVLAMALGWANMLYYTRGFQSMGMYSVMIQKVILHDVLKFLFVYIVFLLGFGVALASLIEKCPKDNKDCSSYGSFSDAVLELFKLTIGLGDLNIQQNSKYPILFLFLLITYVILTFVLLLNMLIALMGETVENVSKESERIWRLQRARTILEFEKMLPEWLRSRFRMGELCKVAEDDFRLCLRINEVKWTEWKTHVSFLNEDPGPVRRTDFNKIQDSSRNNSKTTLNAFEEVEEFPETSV
Description: Agonist activity at human TRPV3 expressed in HEK293T cells assessed as intracellular Ca2+ influx at 100 uM by Fluo-4 AM staining-based fluorescence analysis. Type of assay: cell-based. As to conditions: HEK-293T. A digest of the protocol: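 hTRPV3 transiently expressed in HEK293T; loading and assay at 25 °C, Fluo-4 with probenecid buffer pH 7.4. Agonist 100 and 300 μM menthol, 5 μM ruthenium red as reference; 100 μM compound alone or pretreated 3 min. Data as % of 1000 μM menthol.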

The target of assay [6] is T2, Transient receptor potential cation channel subfamily V member 1. Description: Agonist activity at human brain TRPV1 expressed in HEK293T cells assessed as intracellular Ca2+ influx at 100 uM by Fluo-4 AM staining-based fluorescence analysis. Format: cell-based. To be noted: HEK-293T. A digest of the protocol: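 Stable hTRPV1 in HEK293T (G418 selected), Fluo-4 loaded, 37 °C. 100 μM compound alone, or pretreated 3 min before 0.01 μM capsaicin; 10 μM BCTC reference. Data as % of 10 μM capsaicin.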

The target of assay [7] is T1, Transient receptor potential cation channel subfamily A member 1. Description: Agonist activity at TRPA1 isolated from human W138 cells expressed in HEK293T cells assessed as intracellular Ca2+ influx at 100 uM by Fluo-4 AM staining-based fluorescence analysis. Format: cell-based. A digest of the protocol: as §1
Assay [8] addresses Transient receptor potential cation channel subfamily M member 8 (Mus musculus) (UniProt Q8R4D5). As to conditions: Dorsal root ganglion, HEK T-REx, 100 uM.
Assay [9] has the same target. As to conditions: Dorsal root ganglion, HEK T-REx, 100 uM. This is another data set of the same source.
Assay [10] shares this target. To be noted: Dorsal root ganglion, HEK T-REx, 100 uM. This is another data set of the same source.
Assay [11] shares this target. To be noted: Dorsal root ganglion, HEK T-REx, 3 to 30 uM.
For assay [12] the target is unchanged. As to conditions: Dorsal root ganglion, HEK T-REx, 5 to 100 uM.
For assay [13] the target is unchanged. As to conditions: Dorsal root ganglion, HEK T-REx, 3 to 30 uM. The source holds these as a separate data set.
Assay [14] has the same target. To be noted: Dorsal root ganglion, HEK T-REx, 10 to 50 uM.
For assay [15], the target named is T2, Transient receptor potential cation channel subfamily V member 1. Description: Antagonist activity at human brain TRPV1 expressed in HEK293T cells assessed as inhibition of proton-induced intracellular Ca2+ influx at 10 uM by fluorescence-based assay. To be noted: HEK-293T.

Sequence of Transient receptor potential cation channel subfamily M member 8 (Mus musculus) (Q8R4D5 whole entry): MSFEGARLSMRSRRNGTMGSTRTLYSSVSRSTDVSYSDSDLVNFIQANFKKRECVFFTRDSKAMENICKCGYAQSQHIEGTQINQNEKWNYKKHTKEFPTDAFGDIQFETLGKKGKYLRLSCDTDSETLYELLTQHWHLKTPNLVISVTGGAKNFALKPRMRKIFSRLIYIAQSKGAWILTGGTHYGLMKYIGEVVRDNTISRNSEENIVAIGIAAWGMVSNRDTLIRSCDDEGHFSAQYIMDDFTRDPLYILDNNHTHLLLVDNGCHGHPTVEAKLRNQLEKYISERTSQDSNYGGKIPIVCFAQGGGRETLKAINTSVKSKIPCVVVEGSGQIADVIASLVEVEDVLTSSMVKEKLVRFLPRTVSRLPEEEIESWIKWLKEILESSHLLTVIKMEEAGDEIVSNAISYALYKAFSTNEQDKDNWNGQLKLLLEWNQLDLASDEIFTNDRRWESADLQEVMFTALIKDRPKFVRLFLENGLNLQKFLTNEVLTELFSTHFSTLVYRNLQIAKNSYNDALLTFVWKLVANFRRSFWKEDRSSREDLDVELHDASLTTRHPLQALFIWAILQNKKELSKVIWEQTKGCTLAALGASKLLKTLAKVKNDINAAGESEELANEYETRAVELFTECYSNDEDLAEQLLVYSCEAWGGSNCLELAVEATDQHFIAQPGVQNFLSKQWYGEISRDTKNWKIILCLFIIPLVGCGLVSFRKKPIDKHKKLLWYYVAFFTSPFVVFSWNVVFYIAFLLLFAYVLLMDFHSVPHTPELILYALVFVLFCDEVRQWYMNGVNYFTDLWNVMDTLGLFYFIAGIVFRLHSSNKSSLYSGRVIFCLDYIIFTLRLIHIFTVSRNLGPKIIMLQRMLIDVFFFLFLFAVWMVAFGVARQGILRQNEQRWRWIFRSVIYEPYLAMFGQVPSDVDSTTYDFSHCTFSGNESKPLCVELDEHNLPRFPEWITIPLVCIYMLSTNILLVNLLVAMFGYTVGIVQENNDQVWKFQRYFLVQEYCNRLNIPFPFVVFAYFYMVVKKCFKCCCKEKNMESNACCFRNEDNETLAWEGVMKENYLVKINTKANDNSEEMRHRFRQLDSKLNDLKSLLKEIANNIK
T2 sequence (Q8NER1 whole entry): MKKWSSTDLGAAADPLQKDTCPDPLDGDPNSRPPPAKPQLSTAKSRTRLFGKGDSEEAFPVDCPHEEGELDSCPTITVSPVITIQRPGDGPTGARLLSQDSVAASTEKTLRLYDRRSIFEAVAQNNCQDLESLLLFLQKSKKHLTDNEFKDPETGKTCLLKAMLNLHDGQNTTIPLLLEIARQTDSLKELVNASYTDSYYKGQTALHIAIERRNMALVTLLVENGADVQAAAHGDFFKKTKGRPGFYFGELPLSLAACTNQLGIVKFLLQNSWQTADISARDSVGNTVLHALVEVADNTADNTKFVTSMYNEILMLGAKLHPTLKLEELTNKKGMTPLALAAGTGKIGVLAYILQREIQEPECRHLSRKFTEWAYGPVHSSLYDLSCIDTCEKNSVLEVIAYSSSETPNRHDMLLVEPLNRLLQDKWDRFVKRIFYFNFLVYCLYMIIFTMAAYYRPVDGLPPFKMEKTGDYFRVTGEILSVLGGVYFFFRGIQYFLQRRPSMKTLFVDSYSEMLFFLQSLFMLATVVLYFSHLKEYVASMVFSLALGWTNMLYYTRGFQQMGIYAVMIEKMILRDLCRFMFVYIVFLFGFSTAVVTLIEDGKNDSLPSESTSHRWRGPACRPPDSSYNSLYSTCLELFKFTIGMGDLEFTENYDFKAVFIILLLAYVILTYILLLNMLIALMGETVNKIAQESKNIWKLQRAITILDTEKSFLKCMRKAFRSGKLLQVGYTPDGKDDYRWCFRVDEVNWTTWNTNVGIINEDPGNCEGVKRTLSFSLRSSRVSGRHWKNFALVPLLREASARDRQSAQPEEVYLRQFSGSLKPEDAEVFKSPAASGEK
T1 sequence (O75762 whole entry): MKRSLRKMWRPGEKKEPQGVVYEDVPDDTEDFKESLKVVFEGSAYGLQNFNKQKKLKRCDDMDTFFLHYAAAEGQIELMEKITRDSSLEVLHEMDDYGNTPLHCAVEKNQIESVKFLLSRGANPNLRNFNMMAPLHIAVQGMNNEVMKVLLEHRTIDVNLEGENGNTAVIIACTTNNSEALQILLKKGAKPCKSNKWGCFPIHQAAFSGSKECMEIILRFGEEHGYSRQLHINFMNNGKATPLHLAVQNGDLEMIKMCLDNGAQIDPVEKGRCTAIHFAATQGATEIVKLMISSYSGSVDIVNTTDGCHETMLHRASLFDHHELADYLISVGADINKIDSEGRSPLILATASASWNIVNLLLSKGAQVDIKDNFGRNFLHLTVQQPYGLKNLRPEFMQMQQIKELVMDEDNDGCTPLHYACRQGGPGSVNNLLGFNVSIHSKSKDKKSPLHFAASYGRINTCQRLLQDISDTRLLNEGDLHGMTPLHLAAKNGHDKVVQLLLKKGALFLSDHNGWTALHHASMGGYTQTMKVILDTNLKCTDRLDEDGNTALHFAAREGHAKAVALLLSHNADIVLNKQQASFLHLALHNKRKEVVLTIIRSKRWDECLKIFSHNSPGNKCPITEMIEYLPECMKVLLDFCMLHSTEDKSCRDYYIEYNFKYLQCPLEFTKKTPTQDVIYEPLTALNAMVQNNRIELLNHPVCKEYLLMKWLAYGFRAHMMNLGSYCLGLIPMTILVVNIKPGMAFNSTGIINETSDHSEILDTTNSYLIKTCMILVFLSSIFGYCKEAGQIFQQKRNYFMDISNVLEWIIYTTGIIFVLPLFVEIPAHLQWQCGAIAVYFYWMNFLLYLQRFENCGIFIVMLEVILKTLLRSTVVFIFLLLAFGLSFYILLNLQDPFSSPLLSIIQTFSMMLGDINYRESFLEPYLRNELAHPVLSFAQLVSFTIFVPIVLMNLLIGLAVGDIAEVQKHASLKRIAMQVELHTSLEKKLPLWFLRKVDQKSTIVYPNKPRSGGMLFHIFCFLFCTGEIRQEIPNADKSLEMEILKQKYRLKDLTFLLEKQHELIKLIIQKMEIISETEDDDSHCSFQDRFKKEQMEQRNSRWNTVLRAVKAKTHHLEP

Regarding `CC[C@H]1C[C@@H]2CN3CCc4c([nH]c5ccc(OC)cc45)[C@](C(=O)OC)(C2)[C@H]13` [VOACANGINE], in assay [1], the Activity turned out to be 98%. In assay [2], the IC50 is 24 µM. Also, the inhibition result in assay [2] (HEK-293T) is “Dose-dependent effect”. The inhibition result in assay [3], in [10], in [13] and in assay [15] was “inactive” each time. Also, the inhibition result in assay [4], in assay [8], in assay [9], in assay [11], in [12] and in [14] was “Active” each time. For the same molecule, the outcome in assay [5] and in assay [6] was inactive. Further, in [7], the result was Active.

Source of the values: ChEMBL document CHEMBL3108739, “Activation and inhibition of thermosensitive TRP channels by voacangine, an alkaloid present in Voacanga africana, an African tree” (J Nat Prod, 2014).
